Screens (PubChem BioAssay)
A selection: hits, their analogues and other compounds. The true share with any hit is near 2.4%.
NPY Y1 blocker: blocks the human neuropeptide Y Y1 receptor. P25929. HEK293-CNG Y1 cells, membrane potential fluorescence; NPY at EC95, then isoproterenol. inhibition, % at 3.6 µM. actives 1% (n = 200,000). AID 1040;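 active = inhibition above the campaign mean inhibition of all tested compounds plus 3 SD, cut at about 20% in these data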
Target sequence (P25929 whole entry, looked up): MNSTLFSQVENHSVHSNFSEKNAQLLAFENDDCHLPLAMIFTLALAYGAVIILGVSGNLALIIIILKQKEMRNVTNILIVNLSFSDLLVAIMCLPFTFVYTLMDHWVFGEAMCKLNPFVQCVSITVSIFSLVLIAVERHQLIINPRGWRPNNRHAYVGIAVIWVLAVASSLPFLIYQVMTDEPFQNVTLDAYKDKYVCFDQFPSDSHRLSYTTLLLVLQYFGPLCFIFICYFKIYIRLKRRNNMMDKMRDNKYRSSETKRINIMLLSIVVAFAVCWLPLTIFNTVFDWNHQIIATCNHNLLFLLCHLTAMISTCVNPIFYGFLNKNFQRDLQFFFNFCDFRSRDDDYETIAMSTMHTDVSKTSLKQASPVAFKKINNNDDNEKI
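Benchmarks – high control isoproterenol alone, low control NPY with isoproterenol · Material – HEK293 Y1/CNG channel cell line · Times – dye 3 h, compound 60 min room temperature, stimulation 45 min · Probe or stimulus – NPY (25 nM), isoproterenol (1 µM), Ro 20-1724 (25 µM) · Evaluation – % inhibition of NPY effect · Signal – fluorescence, membrane potential probe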
S1P4 agonist: activates the human S1P4 receptor. O95977. actives 0.35% (n = 220,000). activation, % at 4.98 µM. S1P4-expressing cell line, agonist reporter assay. AID 1509; in the data active = activation above about 11%
Target sequence (O95977 whole entry, looked up): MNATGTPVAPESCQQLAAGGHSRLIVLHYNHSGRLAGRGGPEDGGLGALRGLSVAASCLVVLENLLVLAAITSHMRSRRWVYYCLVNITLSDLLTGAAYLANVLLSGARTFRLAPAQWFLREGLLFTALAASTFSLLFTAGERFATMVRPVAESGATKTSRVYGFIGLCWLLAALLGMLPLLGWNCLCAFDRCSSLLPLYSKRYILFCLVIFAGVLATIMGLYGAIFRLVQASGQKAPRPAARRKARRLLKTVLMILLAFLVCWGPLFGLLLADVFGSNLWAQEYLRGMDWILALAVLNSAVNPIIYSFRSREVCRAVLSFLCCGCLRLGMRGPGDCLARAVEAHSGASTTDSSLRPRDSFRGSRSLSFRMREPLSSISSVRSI
S1P4 antagonist: blocks the human S1P4 receptor; inhibition, % at 4.98 µM; O95977; AID 1510; S1P4-expressing cells, antagonist mode, reporter read-out; actives 0.26% (n = 220,000); in the data active = inhibition above about 29%
NPY Y2 blocker: antagonists of human neuropeptide Y receptor Y2 | inhibition, % at 2.7 µM | NPY-Y2 expressing cells, antagonist mode | actives 0.99% (n = 140,000) | P49146 | AID 793; in the data active = inhibition above about 17%
NPY-Y2 PAM-ag: potentiates or activates human NPY-Y2 receptor | activation, % at 3.6 µM | cells expressing NPY-Y2, potentiator/agonist read-out | AID 1359 | actives 0.45% (n = 220,000); in the data active = activation above about 27%;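 note: cells stimulated with NPY near EC25 plus isoproterenol at EC100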
NPY1 pot ag: potentiates or activates human NPY-Y1 receptor | P25929 | NPY-Y1 expressing cells, potentiator/agonist activation | activation, % at 3.6 µM | actives 0.37% (n = 220,000) | AID 1304; in the data active = activation above about 33%, passing the limit was not always enough;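 note: cells stimulated with NPY at EC10 then isoproterenol at EC100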
NPY-Y1 antag ct: counter-screen for NPY-Y2 antagonists: human NPY-Y1 antagonism; shares compounds with NPY Y2 blocker; actives 19% (n = 710); cell-based NPY-Y1 antagonism counterscreen; inhibition, % at 3.6 µM; in the data active = inhibition above about 20%;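 note: cells challenged with NPY then isoproterenol with cAMP sensed through a CNG channel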
NPY-Y2 ant conf: confirmation of human neuropeptide Y receptor Y2 antagonists; shares compounds with NPY Y2 blocker; HEK293 NPY-Y2 CNG channel, membrane potential fluorescence; inhibition, % at 2.8 µM; actives 32% (n = 710);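 active = mean inhibition of triplicate wells above the hit cutoff set in the primary screen, cut at about 17% in these data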
Large screens that a line does not name were inactive (follow-up assays come after a bar, where shown).

Fc1ccc(Nc2ccc(-c3ccc(F)cc3)nn2)cc1	none (no result: NPY Y2 blocker)
O=C(NC(=S)Nc1cc(C(F)(F)F)ccc1N1CCOCC1)c1sc2ccccc2c1Cl	none
CCN(CC)CC#CCC(C)(c1ccccc1)c1ccccc1	NPY Y2 blocker 18 | NPY-Y1 antag ct inactive | NPY-Y2 ant conf 21
COc1ccccc1CNC(=O)CSc1nc2ccccc2c(=O)n1CCCN1CCOCC1	none (no result: NPY Y2 blocker)
COc1ccc(C(CC(=O)O)NC(=O)c2cccs2)cc1 (configuration not stated)	none
CCOC(=O)Cn1c(-c2ccccc2)nc2ccccc2c1=O	none
Cc1cc(C(=O)CSc2nnc(-c3cccs3)o2)c(C)n1-c1ccccc1	NPY Y2 blocker 20 | NPY-Y1 antag ct inactive | NPY-Y2 ant conf inactive
Clc1ccc(C2=Nn3c(nnc3-c3n[nH]c4c3CCC4)SC2)cc1Cl	NPY Y2 blocker 67 | NPY-Y1 antag ct inactive | NPY-Y2 ant conf 18
CN(C)CCNC(=S)NC1CCCCC1	none (no result: NPY Y2 blocker)
N#CC1=C(Nc2ccccc2)SC=C(c2ccccc2)N=C1N1CCOCC1	none
O=C(/C=C/c1ccc2c(c1)OCO2)NCCSCc1cccc(Cl)c1	NPY Y2 blocker 18 | NPY-Y1 antag ct inactive | NPY-Y2 ant conf inactive
c1ccc(-c2oc3ncnc(NCCCN4CCOCC4)c3c2-c2ccccc2)cc1	NPY Y2 blocker 18 | NPY-Y1 antag ct inactive | NPY-Y2 ant conf inactive
COCCN(C(=O)CCc1nnc(CCc2c[nH]c3ccccc23)o1)C(C)C	none (no result: NPY Y2 blocker)
c1ccc(COc2ccc(OCCCCN3CCCCC3)cc2)cc1	NPY Y2 blocker 27 | NPY-Y1 antag ct inactive | NPY-Y2 ant conf 39
COc1ccc(CCNC(=O)c2sc3ccccc3c2Cl)cc1OC	NPY Y2 blocker 26 | NPY-Y1 antag ct inactive | NPY-Y2 ant conf inactive
CCCCCCCCCS(=O)(=O)N/N=C/c1cccc([N+](=O)[O-])c1	NPY Y2 blocker 24 | NPY-Y1 antag ct inactive | NPY-Y2 ant conf 21
Cc1ccccc1OCc1nc(-c2ccccc2)no1	none
Cc1cc(C)cc(NC(=O)N(CCC#N)Cc2cccs2)c1	none (no result: NPY Y1 blocker, NPY Y2 blocker)
O=C(OCC1CC(c2ccccc2Cl)=NO1)c1ccc(Br)cc1 (configuration not stated)	none
O=C(NCc1n[nH]c(=S)n1-c1ccc(Cl)c(Cl)c1)c1ccc(S(=O)(=O)N2CCOCC2)cc1	none (no result: NPY Y2 blocker)
O=C(O)C1=C[C@H](c2ccc(Br)cc2)C[C@H](OCc2ccc(CO)cc2)O1	none (no result: NPY Y2 blocker)
Cc1cc(C(=O)NCc2ccccc2Cl)n(-c2ccccc2)n1	none (no result: NPY Y1 blocker, NPY Y2 blocker)
CCC(C)N(C(=O)Cn1nnc2ccccc21)C(C(=O)Nc1ccc(F)cc1)c1cccc(OC)c1 (configuration not stated)	NPY Y2 blocker 18 | NPY-Y1 antag ct inactive | NPY-Y2 ant conf inactive
CCCCn1c(=N)n(CCOc2ccc(C)cc2)c2ccccc21	NPY Y2 blocker 20 | NPY-Y1 antag ct inactive | NPY-Y2 ant conf inactive
CCc1cccc(NC(=O)C(NC(=O)C2CCCCC2)C(C)C)c1 (configuration not stated)	none (no result: NPY Y2 blocker)
Cc1cccc(CSCCNC(=O)COc2ccc(Cl)cc2)c1	NPY Y2 blocker 22 | NPY-Y1 antag ct inactive | NPY-Y2 ant conf 17
Cc1cc(N2CCC(C)CC2)nc(-c2ccccc2O)n1	none (no result: NPY Y1 blocker, NPY Y2 blocker)
Cc1cccc(-n2ccnc2SCC(=O)N2CCCc3ccccc32)c1C	NPY Y2 blocker 21 | NPY-Y1 antag ct inactive | NPY-Y2 ant conf 47
O=C(OCC1CC(c2ccccc2)=NO1)c1ccc(Br)cc1 (configuration not stated)	NPY Y2 blocker 18 | NPY-Y1 antag ct inactive | NPY-Y2 ant conf inactive
CCCn1c2ccccc2c2cc(C(=O)O)ccc21	NPY Y2 blocker 19 | NPY-Y1 antag ct inactive | NPY-Y2 ant conf inactive
CCC1=Nc2ccc(Br)cc2C(c2ccccc2)N1CC(=O)OC (configuration not stated)	NPY Y2 blocker 23 | NPY-Y1 antag ct inactive | NPY-Y2 ant conf 23
CN(CC(=O)Nc1ccc(C#N)cc1)Cc1ccc(Cl)cc1	NPY Y2 blocker 18 | NPY-Y1 antag ct inactive | NPY-Y2 ant conf inactive
CCOc1ccc(NC(=S)N2CCC(C(O)(c3ccccc3)c3ccccc3)CC2)cc1	NPY Y2 blocker 54 | NPY-Y1 antag ct inactive | NPY-Y2 ant conf 94
CC1=C(C(=O)N(C)C)C(c2ccc(C)s2)NC(=S)N1 (configuration not stated)	none (no result: NPY Y2 blocker)
COC(=O)C(C)N(C(=O)c1ccc(C(=O)c2ccccc2)cc1)c1c(C)cccc1C (configuration not stated)	NPY Y2 blocker 19 | NPY-Y1 antag ct inactive | NPY-Y2 ant conf inactive
O=C(COC(=O)c1ccc(O)cc1)Nc1ccc(Cl)cc1	none (no result: NPY Y2 blocker)
COc1cc(/C=N/NC(=O)C(Cc2c[nH]c3ccccc23)NC(=O)OCC(C)C)cc([N+](=O)[O-])c1O (configuration not stated)	none
CCC(c1nnnn1C1CCCCC1)N1CCN(C2CCCC2)CC1 (configuration not stated)	NPY Y2 blocker 27 | NPY-Y1 antag ct inactive | NPY-Y2 ant conf inactive
S=C(NCCc1ccccc1)N/N=C/c1cccc(Cl)c1Cl	NPY Y2 blocker 26 | NPY-Y1 antag ct 31 | NPY-Y2 ant conf 50
Cc1ccc(OCC(=O)N2CCc3ccccc3C2)c([N+](=O)[O-])n1	none (no result: NPY Y2 blocker)
Cc1ccc(N2C(=O)c3ccccc3C2C(=O)c2cc(C)ccc2O)cc1 (configuration not stated)	NPY Y2 blocker 27 | NPY-Y1 antag ct 35 | NPY-Y2 ant conf 38
CC(C)Nc1nc(Oc2ccc(=O)n(-c3ccccc3)n2)nc(N(C)C)n1	none (no result: NPY Y1 blocker, NPY Y2 blocker)
CCN(CC)c1ccc(C2C(C(=O)OC(C)C)C(=O)CC(C)(O)C2C(=O)OC(C)C)cc1 (configuration not stated)	NPY Y2 blocker 19 | NPY-Y1 antag ct inactive | NPY-Y2 ant conf inactive
CN(C)CCOC(C1CCCCC1)C1CCCCC1	NPY Y2 blocker 27 | NPY-Y1 antag ct inactive | NPY-Y2 ant conf inactive
O=C(Nc1ccccc1)c1ccc(-c2ccc(Br)cc2)o1	NPY Y2 blocker 29 | NPY-Y1 antag ct inactive | NPY-Y2 ant conf inactive
Cc1nc(NC(=O)/C=C/c2ccc(C(C)(C)C)cc2)sc1C(=O)N(C)C	none
Cc1cc(Oc2ccccc2)nc(NCc2ccccc2)n1	NPY Y2 blocker 20 | NPY-Y1 antag ct inactive | NPY-Y2 ant conf inactive
N#Cc1c(NC(=O)CCn2cnc3ccccc3c2=O)oc(-c2ccccc2)c1-c1ccccc1	NPY Y2 blocker 20 | NPY-Y1 antag ct 23 | NPY-Y2 ant conf inactive
Cc1c(NC(=O)/C(C#N)=C/c2ccc(-c3ccc(Cl)c(Cl)c3)o2)c(=O)n(-c2ccccc2)n1C	none
Cc1cccc(C2=N/C(=C\c3cccs3)C(=O)O2)c1	none (no result: NPY Y2 blocker)
O=C(Cc1ccc(Br)cc1)OCC(=O)c1ccc2c(c1)OCCO2	NPY Y2 blocker 17 | NPY-Y1 antag ct inactive | NPY-Y2 ant conf inactive
Cc1cc(C(C)(C)C)oc1C(=O)N(CC(=O)NC1CCCC1)c1c(C)cccc1C	none
Cc1cc([N+](=O)[O-])cc(C)c1OCC(=O)N/N=C/c1ccc(OC(=O)c2ccccc2Br)cc1	none
